Source: ChEMBL document CHEMBL1123461, “Studies on 1,2,3-triazoles. 13. (Piperazinylalkoxy) [1]benzopyrano[2,3-d]-1,2,3-triazol-9(1H)-ones with combined H1-antihistamine and mast cell stabilizing properties” (J Med Chem, 1986)
The source made the active and inactive calls. The calls are words filed in the database; no cut-off is given here.

Experiments:
[1] = molecular target: T1, Histamine H1 receptor (Cavia porcellus, UniProt P31389); test: Compound was tested for H1-antihistamine activity in guinea pig ileum.; format: functional, tissue-based; settings: read-out: pA2 (converted)
Method in brief: (§1)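 Isolated guinea pig ileum under ca. 1 g tension in Tyrode solution, with isotonic recording of histamine contractions. Method A: repeat histamine dose-response curves at increasing antagonist concentrations, then Schild plot of log(DR−1) vs −log molar concentration; pA2 is the abscissa intercept. Method B: 10-min antagonist exposure, then double histamine dose (~50% maximal single dose), three antagonist doses each tested three times.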

[2] = organism: Rattus norvegicus; test: Compound was tested for the inhibition of release of extravasation in rat passive peritoneal anaphylaxis; format: functional, organism-based
Method in brief: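 Rats passively sensitized i.p. with 2 mL 1:5 rat antiserum. Two hours later, i.v. Pontamine Sky Blue, then i.p. challenge with 5 mL Tyrode containing 0.4 mg/mL ovalbumin and heparin. Compound given i.p. in 1 mL saline 30 s before antigen; dose expressed as concentration in 6 mL injected. Peritoneal fluid collected at 5 min; dye read at OD 625 nm. 5–7 rats/dose; ED50 from log-dose regression.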

[3] = molecular target: T1, Histamine H1 receptor; test: H1-antihistamine activity in guinea pig ileum; format: functional, tissue-based; settings: read-out: pA2 (converted); method in brief: as §1
[4] = organism: Rattus norvegicus; test: Compound was tested for the inhibition of release of histamine in rat passive peritoneal anaphylaxis; format: functional, organism-based
Method in brief: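 Rat passive peritoneal anaphylaxis: antiserum i.p. sensitization for 2 h, then i.p. ovalbumin challenge (0.4 mg/mL in 5 mL Tyrode). Compound given i.p. in saline 30 s before antigen; dose expressed as concentration in 6 mL fluid. Peritoneal fluid taken at 5 min, supernatant TCA-treated, histamine measured spectrofluorimetrically. 5–7 rats/dose; % inhibition vs positive controls; ED50 from log-dose regression.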

[5] = molecular target: Histamine H1 receptor (Cavia porcellus) (UniProt P31389); test: Compound was tested for H1-antihistamine activity in guinea pig ileum; IA = Inactive; format: functional, tissue-based; method in brief: as §1
Histamine H1 receptor (Cavia porcellus), sequence (P31389 whole entry): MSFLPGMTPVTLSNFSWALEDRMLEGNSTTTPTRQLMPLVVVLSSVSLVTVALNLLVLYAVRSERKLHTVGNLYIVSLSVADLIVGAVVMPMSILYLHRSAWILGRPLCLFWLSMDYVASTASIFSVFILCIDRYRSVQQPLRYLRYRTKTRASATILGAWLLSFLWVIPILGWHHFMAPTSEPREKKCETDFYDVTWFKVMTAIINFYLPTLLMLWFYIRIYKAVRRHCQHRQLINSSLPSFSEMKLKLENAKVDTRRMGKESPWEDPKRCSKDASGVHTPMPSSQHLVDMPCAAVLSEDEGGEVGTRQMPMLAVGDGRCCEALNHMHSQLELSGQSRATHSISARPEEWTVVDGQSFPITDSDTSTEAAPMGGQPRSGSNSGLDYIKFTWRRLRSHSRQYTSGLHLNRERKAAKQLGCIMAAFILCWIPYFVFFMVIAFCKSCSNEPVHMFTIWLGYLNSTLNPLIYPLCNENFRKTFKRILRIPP

T1 sequence (P31389 whole entry): as above

Row | Structure (SMILES) | Kb [1] | IC50 [2] | Kb [3] | IC50 [4] | pA2 [5]
1 | COc1ccc(CN(CCN(C)C)c2ccccn2)cc1 [PYRILAMINE] | – | – | – | > 200000 nM | –
2 | O=C(O)c1cc(=O)c2c(OCC(O)COc3cccc4oc(C(=O)O)cc(=O)c34)cccc2o1 | – | – | – | – | inactive
3 | Cc1c(OCCCN2CCN(Cc3ccccc3Cl)CC2)ccc2c(O)c3nnnc-3oc12 | – | 10000 nM | 3.98 nM | 2300 nM | –
4 | Cc1c(OCCCN(C)CCN(C)Cc2ccc(Cl)cc2)ccc2c(O)c3nnnc-3oc12 | 79.4 nM | – | – | – | –
5 | Cc1c(OCCCN2CCN(Cc3ccccn3)CC2)ccc2c(O)c3nnnc-3oc12 | – | > 20000 nM | 15.8 nM | 100 nM | –
6 | CN1CCC(=C2c3ccccc3CC(=O)c3sccc32)CC1 [KETOTIFEN] | – | – | – | > 200000 nM | –

Now from value to compound:

Row | Kb [1] | IC50 [2] | Kb [3] | IC50 [4] | pA2 [5] | Structure (SMILES)
7 | 63.1 nM | – | – | – | – | COc1ccc(CN2CCN(CCCOc3ccc4c(O)c5nnnc-5oc4c3C)CC2)cc1
8 | – | 31000 nM | 0.794 nM | 5400 nM | – | Oc1c2nnnc-2oc2cc(OCCCN3CCN(Cc4ccc(Cl)cc4)CC3)ccc12
9 | – | 55000 nM | 1.58 nM | 840 nM | – | Cc1c(OCCCN2CCN(Cc3ccc(Cl)cc3)CC2)ccc2c(O)c3nnnc-3oc12
10 | 15.8 nM | > 20000 nM | – | 890 nM | – | Cc1ccc(CN2CCN(CCCOc3ccc4c(O)c5nnnc-5oc4c3C)CC2)cc1
11 | – | > 20000 nM | 3.98 nM | 1000 nM | – | Cc1c(OCCCN2CCN(Cc3cccc(Cl)c3)CC2)ccc2c(O)c3nnnc-3oc12
